Experiment [1] deals with Rattus norvegicus. The experiment in a line: Anti-allodynic activity in complete freund's adjuvant-induced rat inflammatory pain model assessed as inflammatory mechanical allodynia pretreated at 100 uM intra-cisternally administerd 30 min before CFA injection. In kind it is functional, organism-based. In a few lines: (§1)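 Rats briefly anesthetized (<2 min, 2% isoflurane by mask), given intracisternal 5 μL compound (100 μM) or vehicle (saline + 1% DMSO) 30 min before subcutaneous CFA (25 μL, 2.5 mg/kg) into right vibrissa pad. Static mechanical allodynia tested with 6-g von Frey filament on face every 15 or 30 min over 120 min; allodynic score 0–4 (Vos). n=4–6 rats.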

Experiment [2] deals with Rattus norvegicus. Put plainly: Anti-allodynic activity in complete freund's adjuvant-induced rat inflammatory pain model assessed as inflammatory mechanical allodynia pretreated at 100 uM intra-cisternally administerd 30 min before CFA injection measured 120 min after CFA injection relative to control. In kind it is functional. The note with it: 0.5 h. The procedure, abridged: as §1

Experiment [3] deals with Protein kinase C gamma type (Homo sapiens) (UniProt P05129). Put plainly: Inhibition of PKC-gamma (unknown origin) assessed as residual activity at 10 uM.
The test system of experiment [4] is Rattus norvegicus. The experiment in a line: Anti-allodynic activity in complete freund's adjuvant-induced rat inflammatory pain model assessed as inflammatory mechanical allodynia pretreated at 0.15 ug intra-cisternally administerd 30 min before CFA injection relative to control. The note with it: dose 0.15 µg, 0.5 h. The format is functional. The procedure, abridged:
as §1

Experiment [5] deals with Rattus norvegicus. The experiment in a line: Anti-allodynic activity in complete freund's adjuvant-induced rat inflammatory pain model assessed as inflammatory mechanical allodynia pretreated at 0.17 ug intra-cisternally administerd 30 min before CFA injection relative to control. In kind it is functional. To be noted: dose 0.17 µg, 0.5 h. In a few lines:
as §1

Experiment [6] relates to Rattus norvegicus. The experiment in a line: Anti-allodynic activity in constriction injury-induced rat neuropathic mechanic allodynia model assessed as inflammatory mechanical allodynia at 0.17 ug intra-cisternally administered on day 14 after injury. In kind it is functional, organism-based. The note with it: dose 0.17 µg, in the assay text read “static mechanical allodynia” for “inflammatory mechanical allodynia”. In a few lines:
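Neuropathic model: infraorbital nerve chronic constriction (two loose 4/0 chromic catgut ligatures 1 mm apart, chloral hydrate 400 mg/kg i.p. anesthesia). On day 14, once stable allodynia present, intracisternal 5 μL compound (100 μM) or vehicle (saline + 1% DMSO) under brief isoflurane. Face stimulated with 6-g von Frey filament; allodynic score 0–4; n=5/group; mean ± s.e.m.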

For experiment [7], the target named is Mitogen-activated protein kinase 14 (Homo sapiens) (UniProt Q16539). The experiment in a line: Inhibition of p38alpha MAPK (unknown origin) assessed as residual activity at 10 uM.
Mitogen-activated protein kinase 14 (Homo sapiens), sequence (Q16539 whole entry): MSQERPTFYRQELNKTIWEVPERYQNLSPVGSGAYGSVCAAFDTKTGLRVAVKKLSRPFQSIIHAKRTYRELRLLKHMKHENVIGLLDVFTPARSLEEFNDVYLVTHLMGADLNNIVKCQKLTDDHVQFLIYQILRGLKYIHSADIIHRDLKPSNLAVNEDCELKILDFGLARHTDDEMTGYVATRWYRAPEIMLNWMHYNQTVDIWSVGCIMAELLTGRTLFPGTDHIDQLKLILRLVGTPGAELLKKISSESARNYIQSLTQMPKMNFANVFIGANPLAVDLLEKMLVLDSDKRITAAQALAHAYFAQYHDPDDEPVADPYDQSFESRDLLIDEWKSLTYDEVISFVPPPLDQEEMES

The values below come from ChEMBL document CHEMBL4706480, “Pyridin-2(1H)one derivatives: A possible new class of therapeutics for mechanical allodynia” (Eur J Med Chem, 2020).

Calls of active or inactive are those of the source. The calls are words filed in the database; no cut-off is given here.

As for `Cc1ccc(-c2cc(Nc3ccccc3)c[nH]c2=O)cc1`, the inhibition entry in experiment [1] was “Active”.

The inhibition in vivo is the percentage by which the read-out fell short of the control. On to `O=c1[nH]cc(Nc2ccccc2)cc1-c1ccncc1`, for which the inhibition in vivo at 100 µM in experiment [2] amounted to 90%. In addition, the inhibition result in experiment [1] is “Active”. The Activity in experiment [3] was more than 85%.

Turning to `O=c1[nH]cc(Nc2ccccc2)cc1-c1cccc2[nH]ccc12`, the inhibition result in experiment [1] is “Active”. Moreover, the “inhibition (INH)” value in experiment [4] stood at 98%.

On to `O=c1[nH]cc(Nc2ccccc2)cc1-c1ccc(OC(F)(F)F)cc1`, for which the inhibition entry in experiment [1] is “Active”.

On to `O=c1[nH]cc(Nc2ccccc2)cc1-c1ccccc1`, for which the inhibition entry in experiment [1] was “Active”. The Activity in experiment [3] is more than 85%.

Take `O=c1[nH]cc(Nc2ccccc2)cc1-c1ccccc1Br`: the “inhibition (INH)” value in experiment [5] worked out at 99%. Moreover, the inhibition entry in experiment [6] and in experiment [1] was “Active” in each case. In addition, the Activity in experiment [7] is 19%.

`CC(=O)c1cccc(-c2cc(Nc3ccccc3)c[nH]c2=O)c1`: the inhibition entry in experiment [1] is “Active”.

With `O=c1[nH]cc(Nc2ccccc2)cc1-c1c[nH]c2ccccc12`, in experiment [3], the Activity is more than 85%.

On to `O=c1[nH]cc(Nc2ccccc2)cc1-c1ccc(F)cc1F`, for which the inhibition entry in experiment [1] is “Active”.

Take `CCOC(=O)c1ccccc1-c1cc(Nc2ccccc2)c[nH]c1=O`: the inhibition entry in experiment [1] was “Active”.

For the compound `O=c1[nH]cc(Nc2ccccc2)cc1-c1ccc(O)cc1`, the inhibition result in experiment [1] was “Active”.

Regarding `O=c1[nH]cc(Nc2ccccc2)cc1-c1ccccc1[N+](=O)[O-]`, the inhibition result in experiment [1] was “Active”.

Take `O=c1[nH]cc(Nc2ccccc2)cc1-c1ccc(C(F)(F)F)cc1`: the inhibition result in experiment [1] was “Active”.

Consider `O=c1[nH]cc(Nc2ccccc2)cc1-c1ccnc2ccccc12`, for which, in experiment [1], the inhibition result was “Active”.

For the compound `O=c1[nH]cc(Nc2ccccc2)cc1-c1cccc(Cl)c1`, in experiment [1], the inhibition result is “Active”.

In the case of `O=c1[nH]cc(Nc2ccccc2)cc1-c1cccc2cnccc12`, in experiment [3], the Activity is more than 85%.

As to `O=c1[nH]cc(Nc2ccccc2)cc1-c1cncnc1`, the inhibition result in experiment [1] is “Active”. For the same compound, the Activity in experiment [3] was more than 85%.

Take `NC(=O)c1ccccc1-c1cc(Nc2ccccc2)c[nH]c1=O`: the inhibition entry in experiment [1] is “Active”.

As for `NC(=O)c1ccc(-c2cc(Nc3ccccc3)c[nH]c2=O)cc1`, the inhibition result in experiment [1] is “Active”.

In the case of `O=c1[nH]cc(Nc2ccccc2)cc1-c1ccc(F)cc1`, the inhibition entry in experiment [1] was “Active”. In addition, in experiment [3], the Activity is more than 85%.

As for `O=c1[nH]cc(Nc2ccccc2)cc1-c1cccc2cccnc12`, the inhibition entry in experiment [1] was “Active”. Besides, the Activity in experiment [3] is more than 85%.

In the case of `COC(=O)c1ccc(-c2cc(Nc3ccccc3)c[nH]c2=O)cc1`, the inhibition entry in experiment [1] was “Active”.

Consider `O=c1[nH]cc(Nc2ccccc2)cc1-c1ccccc1Cl`, for which the inhibition result in experiment [1] was “Active”.
